RAD52 inh: blocks human RAD52 DNA annealing | 360,000 compounds, 0.46% hits | P43351 | recombinant RAD52 DNA annealing, FRET fluorescence | inhibition, % at 18.7 µM | AID 651710;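 active = every replicate showing at least 50% inhibition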
Neddyl block: cullin neddylation inhibition; calls only at 25 µM; P61081+Q13564; TR-FRET cullin neddylation, biochemical; 360,000 compounds, 0.58% hits; in the data active = inhibition above about 36%
RAD54 branch: inhibitors of human RAD54 branch migration; RAD54 Holliday junction branch migration, FAM/BHQ fluorescence; 360,000 compounds, 0.14% hits; Q92698; inhibition, % at 10.4 µM;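 active = mean normalized replicate activity at least 40 and at least half of replicates scoring 40 or more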;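 note: inhibitors cause a drop in the FAM fluorescence signal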
Target sequence (Q92698 whole entry, looked up): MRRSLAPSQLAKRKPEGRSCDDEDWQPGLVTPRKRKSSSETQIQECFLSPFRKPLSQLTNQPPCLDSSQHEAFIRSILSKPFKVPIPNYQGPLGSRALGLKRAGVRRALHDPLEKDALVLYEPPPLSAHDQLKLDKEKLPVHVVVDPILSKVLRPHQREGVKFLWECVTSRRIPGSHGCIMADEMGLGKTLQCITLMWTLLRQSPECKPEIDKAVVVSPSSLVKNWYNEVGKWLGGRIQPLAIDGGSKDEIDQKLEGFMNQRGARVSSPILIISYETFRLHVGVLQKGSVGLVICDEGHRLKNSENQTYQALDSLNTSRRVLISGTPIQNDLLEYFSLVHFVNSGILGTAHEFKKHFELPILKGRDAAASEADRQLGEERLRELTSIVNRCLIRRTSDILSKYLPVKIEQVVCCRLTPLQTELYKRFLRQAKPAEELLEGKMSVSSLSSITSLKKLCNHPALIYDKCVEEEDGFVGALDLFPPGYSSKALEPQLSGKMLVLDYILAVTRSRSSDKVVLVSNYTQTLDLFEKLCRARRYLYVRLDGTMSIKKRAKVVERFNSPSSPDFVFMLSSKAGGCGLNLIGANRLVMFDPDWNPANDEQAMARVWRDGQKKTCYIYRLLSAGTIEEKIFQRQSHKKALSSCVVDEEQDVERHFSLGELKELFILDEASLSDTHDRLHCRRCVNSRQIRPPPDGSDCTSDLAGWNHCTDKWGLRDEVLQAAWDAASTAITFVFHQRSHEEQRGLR
FID counter: displaces DNA intercalator in HCV helicase counter-screen | DNA fluorescent intercalator displacement, fluorescence | inhibition, % at 7.9 µM | 290,000 compounds, 0.17% hits | AID 1845; in the data active = inhibition above about 37%;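 note: higher means more ethidium bromide displaced from hairpin DNA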
UBC13 polyUb: blocks human UBC13 polyubiquitin chain formation. P61088. TR-FRET. inhibition, % at 20 µM. 330,000 compounds, 0.47% hits. AID 485273; in the data active = inhibition above about 45%, passing the limit was not always enough
Apaf-1 inh: blocks human Apaf-1 apoptosome activity; 330,000 compounds, 0.71% hits; reconstituted apoptosome caspase-3 activity, DEVD-Rh110 fluorescence; O14727; inhibition, % at 20 µM; active = inhibition of at least 40% at 20 µM
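Material: cell-free apoptosome with Apaf-1, procaspase-3 and caspase-9; Buffer or medium: Hepes pH 7.5 with detergent and BSA; Reagent: cytochrome c trigger plus (Z-DEVD)2-Rh110 caspase-3 substrate; Times: compound with Apaf-1, dATP, procaspase-3 30 min, then 50 min reaction, room temperature; Technique: Rh110 fluorescence intensity.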
Apaf-1 inh conf: Apaf-1 inhibition, single-dose confirmed | shares compounds with Apaf-1 inh | reconstituted apoptosome, caspase-3 DEVD-Rh110 fluorescence | inhibition, % at 20 µM | 1,800 compounds, 25% hits;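 active = mean inhibition of at least 40% at 20 µM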
Rh110 interf inh: Rh110 signal interference in Apaf-1 inhibitor counter-screen. shares compounds with Apaf-1 inh. Rh110 fluorescence interference, quenched caspase reaction. activation (fluorescence interference), % at 20 µM. 1,800 tested, under 10 active;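 active = signal rise of 40% or more at 20 µM, treated as a fluorescence artifact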
A number is an active result; – = inactive; · = not tested or not shown. Hits are enriched below; roughly 1.6% of the tested compounds scored in any of these assays.

SMILES	RAD52 inh	Neddyl block	RAD54 branch	FID counter	UBC13 polyUb	Apaf-1 inh	Apaf-1 inh conf	Rh110 interf inh
O=C(O)c1cccc(NC2=C(Cl)C(=O)c3ccccc3C2=O)c1	–	–	–	–	·	·	·	·
C[C@H](CO)N1C[C@H](C)[C@H](CN(C)S(=O)(=O)c2cn(C)cn2)Oc2c(NS(C)(=O)=O)cccc2C1=O	–	·	–	·	·	·	·	·
C[C@H]1CCCCO[C@@H](CN(C)C(=O)Nc2ccc(C(F)(F)F)cc2)[C@@H](C)CN([C@@H](C)CO)C(=O)c2cc(NC(=O)Nc3ccccc3)ccc2O1	–	·	–	·	·	·	·	·
Cc1noc(C)c1NC(=O)Nc1ccc2c(c1)CC(=O)N([C@H](C)CO)C[C@H](C)[C@@H](CN(C)S(C)(=O)=O)O2	–	·	·	·	·	·	·	·
CCCCC[n+]1cccc2c3ccccc3ccc21	–	·	·	–	–	–	·	·
O=C(CC1Nc2cccc3cccc(c23)NC1=O)Nc1ccccc1 (stereo not drawn)	·	–	·	–	–	96	–	–
CC1=NN(c2ccc(N)cc2)C(=O)C1	–	–	–	–	–	53	–	–
COC(=O)C1=C(C)N(C)C(=NCc2cccc(C(F)(F)F)c2)NC1c1ccccc1 (stereo not drawn)	–	·	·	·	·	·	·	·
O=C(C[C@H]1C[C@H](C(=O)N2CCCCC2)[C@@]2(CCc3ccccc3)c3[nH]c4cc(-c5ccco5)ccc4c3CCN2C1=O)NCCN1CCOCC1	–	·	–	·	·	47.7	–	–
O=Nc1c(O)[nH]c2ccc(F)cc12	–	–	·	–	–	–	·	·
O=C(Nc1ccccc1)Nc1ccc(O)c2ccccc12	·	·	·	·	–	44	–	–
COCCCNC(=O)c1c(N)n(-c2ccccc2)c2nc3ccccc3nc12	–	·	–	–	–	83.6	–	–
O=C(NCC[C@@H]1CC[C@@H](NS(=O)(=O)Cc2ccccc2)[C@H](CO)O1)C1CC1	–	·	–	·	·	·	·	·
Cc1noc(C)c1NC(=O)N(C)C[C@H]1OCCCC[C@@H](C)Oc2ccc(NC(=O)Nc3ccccc3)cc2C(=O)N([C@H](C)CO)C[C@@H]1C	·	·	–	·	·	·	·	·
Oc1c(N=NC(=S)Nc2ccccc2F)c2ccccc2n1Cc1ccc(F)cc1	–	–	·	–	–	–	·	·
CCn1c(=O)c2cc(C(=O)NCCCOC)sc2c2ccccc21	–	·	–	–	–	–	·	·
CN1CCN(c2ccc(-c3cccc(NC(=O)COc4ccccc4)c3)nn2)CC1	–	–	–	·	–	47	–	–
CN1CCN(S(=O)(=O)c2ccc(SCCOc3ccccc3)nc2)CC1	·	–	–	–	–	–	·	·
O=C(O)c1cccc(NC(=O)c2ccc(CN3C(=O)c4ccccc4C3=O)cc2)c1	–	–	–	–	–	–	·	·
CCn1cc(C(=O)OCC(=O)OC2CC(C)CCC2C(C)C)c(=O)c2ccc(C)nc21 (stereo not drawn)	·	–	–	–	–	47.6	–	–
COc1ccc(S(=O)(=O)N(C)C[C@@H]2OCCCC[C@@H](C)Oc3ccc(NS(=O)(=O)c4ccc(F)cc4)cc3C(=O)N([C@@H](C)CO)C[C@@H]2C)cc1	–	·	–	·	·	·	·	·
CN1CCN(c2ccc(-c3cccc(NC(=O)COc4ccc(Cl)cc4)c3)nn2)CC1	–	–	–	·	–	–	·	·
CCN1[C@@H]2c3ccc(C4=CCCCC4)c(=O)n3C[C@@H]2[C@@H](CO)[C@@H]1C(=O)OC	–	·	–	·	·	·	·	·
C[C@H](CO)N1C[C@H](C)[C@H](CN(C)S(=O)(=O)c2ccc(F)cc2)Oc2c(NC(=O)C3CC3)cccc2C1=O	–	·	–	·	·	·	·	·
CCN1CCN(CCc2nc3cc(NC(=O)COc4ccccc4)ccc3n2C)CC1	–	–	–	–	–	51	–	–
SMILES	RAD52 inh	Neddyl block	RAD54 branch	FID counter	UBC13 polyUb	Apaf-1 inh	Apaf-1 inh conf	Rh110 interf inh
CC(C)NC(=O)Nc1ccc2c(c1)CC(=O)N([C@@H](C)CO)C[C@@H](C)[C@@H](CN(C)S(=O)(=O)c1cccs1)O2	–	·	–	·	·	·	·	·
CN(C)c1ccc(N/C=C/C(=O)C(C)(C)C)cc1	·	–	–	–	–	53	–	–
CC[C@]12c3[nH]c4ccc(OC)cc4c3CCN1C(=O)C(CC(=O)NC/C=C(\C)CCC=C(C)C)C[C@@H]2C(=O)N1CCN(C(=O)c2ccco2)CC1 (stereo partly drawn)	–	–	–	·	·	40.2	–	–
COCCNC(=O)c1c(N)n(CCCn2ccnc2)c2nc3ccccc3nc12	·	·	–	–	–	93.9	–	–
CCOc1ccc(CCN2C(=S)N([C@@H](Cc3ccc(O)cc3)CN3CCCC3CN3C(=S)NC[C@@H]3Cc3ccc(O)cc3)C[C@@H]2CC(C)C)cc1 (stereo partly drawn)	–	–	–	·	·	·	·	·
O=[N+]([O-])c1cc2c(cc1C=Nc1ccccc1)OCO2	·	–	–	–	–	48	–	–
CN1C[C@H](O)COC[C@H]2O[C@@H](CC(=O)NC3CCC3)CC[C@@H]21	–	·	–	·	·	·	·	·
COCCNC(=O)c1c(N)n(-c2ccccc2)c2nc3ccccc3nc12	·	·	–	–	–	81.3	–	–
Cc1ccc(S(=O)(=O)NCc2ccc3c(c2)cc(C)n3C)cc1	–	–	–	–	–	51	–	–
CN1C(=O)c2cc(NS(=O)(=O)c3cccc(F)c3)ccc2OC[C@@H]2O[C@@H](CC(=O)N3CCc4ccccc4C3)CC[C@@H]21	·	·	–	·	·	·	·	·
COc1ccc(NC(=O)N[C@H]2C=C[C@@H](CC(=O)NCc3ccccn3)O[C@@H]2CO)cc1	–	·	–	·	·	·	·	·
Cc1ccc(S(=O)(=O)Nc2ccc3c(c2)C(=O)N([C@H](C)CO)C[C@H](C)[C@@H](CN(C)CC2CCCCC2)OCCCC[C@H](C)O3)cc1	–	·	–	·	·	·	·	·
COCC(=O)Nc1ccc2c(c1)OC[C@H](C)N(C(=O)Cc1cccnc1)C[C@@H](C)[C@H](OC)CN(C)C2=O	–	·	·	·	·	·	·	·
CC1=NN(Cc2ccccc2)C(=O)C1	·	–	–	–	–	65	–	–
O=C(NC(CO)(CO)CO)c1coc(=O)c(Br)c1	·	–	–	–	–	–	·	·
CCOc1ccccc1NC(=O)c1cc(-c2ccccn2)nc2ccccc12	–	–	–	·	–	53	–	–

Assay outcomes as filed in PubChem.
